≈ marks a conversion by molar mass, not a printed value. Where “and” joins values, the source holds several entries; their conditions need not be identical. Identical values can stand only once.
Experiments:
Type in all cases: functional
[1] = test system: Mycobacterium tuberculosis; test: Antitubercular activity against Mycobacterium tuberculosis H37Rv after 24 hrs by broth microdilution method
Method in brief: (§1)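 M. tuberculosis H37Rv grown in Middlebrook 7H9 with 10% OADC, diluted to McFarland 1, 50 µl added to 150 µl fresh medium. Compounds from 2 mg/mL DMF stocks tested at 1, 10 and 100 µg/mL; DMF-only controls. 7 days at 37 °C, then 0.01% resazurin added with 24 h further incubation. MIC = lowest concentration preventing blue-to-pink change.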

Klebsiella pneumoniae [2] = test: Antimicrobial activity against Klebsiella pneumoniae at MIC after 3 to 4 days by disc diffusion method
Pseudomonas aeruginosa [3] = test: Antimicrobial activity against Pseudomonas aeruginosa ATTC 27853 after 16 to 18 hrs by serial dilution method
Method in brief: (§2)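 Tube broth dilution: serial drug dilutions in Mueller Hinton broth, pH adjusted to 5.0 with phosphate buffer. A standardized bacterial suspension was inoculated and incubated 16-18 h at 37 °C. MIC was read as the lowest drug concentration with no visible growth. Ciprofloxacin served as the reference.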

Staphylococcus aureus [4] = test: Antimicrobial activity against Staphylococcus aureus […] at MIC after 3 to 4 days by disc diffusion method
Escherichia coli [5] = test: Antimicrobial activity against Escherichia coli […] at MIC after 3 to 4 days by disc diffusion method
Escherichia coli [6] = test: Antimicrobial activity against Escherichia coli […] after 16 to 18 hrs by serial dilution method; method in brief: as §2
[7] = test system: Mycobacterium tuberculosis; test: Antitubercular activity against Mycobacterium tuberculosis H37Rv at MIC after 24 hrs by broth microdilution method; method in brief: as §1
Klebsiella pneumoniae [8] = test: Antimicrobial activity against Klebsiella pneumoniae after 16 to 18 hrs by serial dilution method; method in brief: as §2
Staphylococcus aureus [9] = test: Antimicrobial activity against Staphylococcus aureus […] after 16 to 18 hrs by serial dilution method; method in brief: as §2
Pseudomonas aeruginosa [10] = test: Antimicrobial activity against Pseudomonas aeruginosa ATTC 27853 at MIC after 3 to 4 days by disc diffusion method

| Compound | MIC [1] [µg/mL] | diameter of the inhibition zone (DIZ) (Klebsiella pneumoniae [2]) | MIC (Pseudomonas aeruginosa [3]) [µg/mL] | diameter of the inhibition zone (DIZ) (Staphylococcus aureus [4]) | diameter of the inhibition zone (DIZ) (Escherichia coli [5]) | MIC (Escherichia coli [6]) [µg/mL] | inhibition (INH) [7] [%] | MIC (Klebsiella pneumoniae [8]) [µg/mL] | MIC (Staphylococcus aureus [9]) [µg/mL] | diameter of the inhibition zone (DIZ) (Pseudomonas aeruginosa [10]) |
| --- | --- | --- | --- | --- | --- | --- | --- | --- | --- | --- |
| CSc1ccc(Nc2nc3c(-c4cccc(F)c4)nc4ccccc4c3o2)cc1 | 10 (≈ 24.9 µM) | 22 mm | 6.25 (≈ 15.6 µM) | 20 mm | 23 mm | 6.25 (≈ 15.6 µM) | 95 | 6.25 (≈ 15.6 µM) | 6.25 (≈ 15.6 µM) | 20 mm |
| CCCCCNC(=O)Nc1c(-c2cccc(F)c2)nc2ccccc2c1O | > 100 | 12 mm | 12.5 (≈ 34 µM) | 12 mm | 22 mm | 6.25 (≈ 17 µM) | 0 | 12.5 (≈ 34 µM) | 12.5 (≈ 34 µM) | 11 mm |
| Fc1ccc(-c2nc3ccccc3c3oc(NCc4ccccc4)nc23)cc1 | 10 (≈ 27.1 µM) | 19 mm | 6.25 (≈ 16.9 µM) | 21 mm | 24 mm | 6.25 (≈ 16.9 µM) | 95 | 6.25 (≈ 16.9 µM) | 6.25 (≈ 16.9 µM) | 24 mm |
| CSc1ccc(NC(=O)Nc2c(-c3cccc(F)c3)nc3ccccc3c2O)cc1 | > 100 | <10 mm | 50 (≈ 119 µM) | <10 mm | 22 mm | 6.25 (≈ 14.9 µM) | 0 | 50 (≈ 119 µM) | 50 (≈ 119 µM) | <10 mm |
| O=C(O)c1cn(C2CC2)c2cc(N3CCNCC3)c(F)cc2c1=O [CIPROFLOXACIN] | – | 25 mm and 22 mm | – | 26 mm and 24 mm | 28 mm and 29 mm | – | – | 6.25 (≈ 18.9 µM) | – | 31 mm and 25 mm |
| O=C(NCCc1ccccc1)Nc1c(-c2cccc(F)c2)nc2ccccc2c1O | > 100 | <10 mm | 50 (≈ 125 µM) | <10 mm | <10 mm | 50 (≈ 125 µM) | 0 | 50 (≈ 125 µM) | 50 (≈ 125 µM) | <10 mm |
| CCCCCNc1nc2c(-c3ccc(F)cc3)nc3ccccc3c2o1 | > 100 | <10 mm | 50 (≈ 143 µM) | <10 mm | <10 mm | 50 (≈ 143 µM) | 0 | 50 (≈ 143 µM) | 50 (≈ 143 µM) | <10 mm |
| CO[C@H]1/C=C/O[C@@]2(C)Oc3c(C)c(O)c4c(O)c(c(/C=N/N5CCN(C)CC5)c(O)c4c3C2=O)NC(=O)/C(C)=C\C=C\[C@H](C)[C@H](O)[C@@H](C)[C@@H](O)[C@@H](C)[C@H](OC(C)=O)[C@@H]1C [RIFAMPIN] | 0.5 (≈ 0.608 µM) | – | – | – | – | – | 99 | – | – | – |
| NNC(=O)c1ccncc1 [ISONIAZID] | 1.5 (≈ 10.9 µM) | – | – | – | – | – | 95 | – | – | – |
| N#Cc1cccc(Nc2nc3c(-c4cccc(F)c4)nc4ccccc4c3o2)c1 | > 100 | 12 mm | 12.5 (≈ 32.9 µM) | 11 mm | 16 mm | 12.5 (≈ 32.9 µM) | 0 | 12.5 (≈ 32.9 µM) | 12.5 (≈ 32.9 µM) | 14 mm |
| O=C(NCc1ccccc1)Nc1c(-c2cccc(F)c2)nc2ccccc2c1O | 10 (≈ 25.8 µM) | 18 mm | 6.25 (≈ 16.1 µM) | 18 mm | 21 mm | 6.25 (≈ 16.1 µM) | 95 | 6.25 (≈ 16.1 µM) | 6.25 (≈ 16.1 µM) | 20 mm |
| Cc1cc(C)cc(NC(=O)Nc2c(-c3ccc(F)cc3)nc3ccccc3c2O)c1 | > 100 | <10 mm | 50 (≈ 125 µM) | <10 mm | <10 mm | 50 (≈ 125 µM) | 0 | 50 (≈ 125 µM) | 50 (≈ 125 µM) | <10 mm |

Source: ChEMBL document CHEMBL1154853, “New 1,3-oxazolo[4,5-c]quinoline derivatives: synthesis and evaluation of antibacterial and antituberculosis properties” (2010)
